According to ChEMBL document CHEMBL4689842, “EUbOPEN Chemogenomics Library wave 1” (2021):

Key:
Type in all cases: toxicity, cell-based
[1] = system: HEK-293T; assay: Incucyte cell viability with HEK293T; conditions: human, 10 µM, compound concentration 10 uM; further: filed as whole numbers so only -1 and 0 and 1 occur
[2] = system: Fibroblast; assay: Multiplex assay against human fibroblast
In short: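 Hoechst33342, BioTracker Green Microtubule Cytoskeleton Dye, MitoTracker Red and Annexin V Alexa Fluor 680 were added to live cells at seeding, and imaging on a CQ1 microscope at 37°C and 5% CO2 followed compound addition. Gating by CellPathfinder machine learning separated cells into Hoechst high-intensity objects or normal cells, then normal cells into healthy, pyknosed or fragmented nuclei, then pyknosed cells into mitotic or apoptotic. Per cents of healthy-nucleus cells are reported for the tubulin, mitochondrial-mass and membrane-permeability phenotypes.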

[3] = system: U2OS; assay: Incucyte cell viability with U2OS; conditions: human, 10 µM, compound concentration 10 uM; further: filed as whole numbers so only -1 and 0 and 1 occur
[4] = 6 h, replicate number 1, timepoint 6 hours
[5] = 12 h, replicate number 1, timepoint 12 hours
[6] = 18 h, replicate number 1, timepoint 18 hours
[7] = 24 h, replicate number 1, timepoint 24 hours
[8] = 12 h, 1 µM, compound concentration 1 uM, replicate 1
[9] = 12 h, 1 µM, compound concentration 1 uM, replicate 2
[10] = 12 h, 10 µM, compound concentration 10 uM, replicate 1
[11] = 12 h, 10 µM, compound concentration 10 uM, replicate 2
[12] = 24 h, 1 µM, compound concentration 1 uM, replicate 1
[13] = 24 h, 1 µM, compound concentration 1 uM, replicate 2
[14] = 24 h, 10 µM, compound concentration 10 uM, replicate 1
[15] = 24 h, 10 µM, compound concentration 10 uM, replicate 2
[16] = 48 h, 1 µM, compound concentration 1 uM, replicate 1
[17] = 48 h, 1 µM, compound concentration 1 uM, replicate 2
[18] = 48 h, 10 µM, compound concentration 10 uM, replicate 1
[19] = 48 h, 10 µM, compound concentration 10 uM, replicate 2

With `Oc1cccc(-c2nc(N3CCOCC3)c3oc4ncccc4c3n2)c1` [PI-103] the “Growth Rate” value [1, 4] was 0, the “Growth Rate” value [1, 5] was 0 and the “Growth Rate” value [1, 6] was 0. The “Growth Rate” value [1, 7] was 0, the “Population Apoptotic (%)” value [2, 8] was 64% and the “Population Fragmented Nuclei (%)” value [2, 8] was 32%. The “Population Healthy Nuclei (%)” value [2, 8] was 39%, the “Population Hoechst High Intensity Objects (%)” value [2, 8] was 12% and the “Population Membrane Permeable-Phenotype (%)” value [2, 8] was 14%. The “Population Mitochondria Different-Phenotype (%)” value [2, 8] was 1%, the “Population Mitotic Cells (%)” value [2, 8] was 36% and the “Population Normal (%)” value [2, 8] was 87%. The “Population Pyknosed Nuclei (%)” value [2, 8] was 28%, the “Population Tubulin-Different-Phenotype (%)” value [2, 8] was 17% and the “Total Cell Count” value [2, 8] was 199. The “Population Apoptotic (%)” value [2, 9] was 47%, the “Population Fragmented Nuclei (%)” value [2, 9] was 10% and the “Population Healthy Nuclei (%)” value [2, 9] was 63%. The “Population Hoechst High Intensity Objects (%)” value [2, 9] was 5%, the “Population Membrane Permeable-Phenotype (%)” value [2, 9] was 2% and the “Population Mitochondria Different-Phenotype (%)” value [2, 9] was 7%. The “Population Mitotic Cells (%)” value [2, 9] was 52%, the “Population Normal (%)” value [2, 9] was 94% and the “Population Pyknosed Nuclei (%)” value [2, 9] was 26%. For the same compound, the “Population Tubulin-Different-Phenotype (%)” value [2, 9] was 0%, the “Total Cell Count” value [2, 9] was 73 and the “Population Apoptotic (%)” value [2, 10] was 70%. For the same compound, the “Population Fragmented Nuclei (%)” value [2, 10] was 34%, the “Population Healthy Nuclei (%)” value [2, 10] was 34% and the “Population Hoechst High Intensity Objects (%)” value [2, 10] was 23%. The “Population Membrane Permeable-Phenotype (%)” value [2, 10] was 33%, the “Population Mitochondria Different-Phenotype (%)” value [2, 10] was 16% and the “Population Mitotic Cells (%)” value [2, 10] was 29%. For the same compound, the “Population Normal (%)” value [2, 10] was 76%, the “Population Pyknosed Nuclei (%)” value [2, 10] was 30% and the “Population Tubulin-Different-Phenotype (%)” value [2, 10] was 77%. For the same compound, the “Total Cell Count” value [2, 10] was 135, the “Population Apoptotic (%)” value [2, 11] was 36% and the “Population Fragmented Nuclei (%)” value [2, 11] was 18%. For the same compound, the “Population Healthy Nuclei (%)” value [2, 11] was 39%, the “Population Hoechst High Intensity Objects (%)” value [2, 11] was 5% and the “Population Mitochondria Different-Phenotype (%)” value [2, 11] was 59%. For the same compound, the “Population Mitotic Cells (%)” value [2, 11] was 63%, the “Population Normal (%)” value [2, 11] was 94% and the “Population Pyknosed Nuclei (%)” value [2, 11] was 41%. For the same compound, the “Population Tubulin-Different-Phenotype (%)” value [2, 11] was 83%, the “Total Cell Count” value [2, 11] was 69 and the “Population Apoptotic (%)” value [2, 12] was 64%. For the same compound, the “Population Fragmented Nuclei (%)” value [2, 12] was 30%, the “Population Healthy Nuclei (%)” value [2, 12] was 46% and the “Population Hoechst High Intensity Objects (%)” value [2, 12] was 14%. The “Population Membrane Permeable-Phenotype (%)” value [2, 12] was 18%, the “Population Mitochondria Different-Phenotype (%)” value [2, 12] was 5% and the “Population Mitotic Cells (%)” value [2, 12] was 35%. The “Population Normal (%)” value [2, 12] was 85%, the “Population Pyknosed Nuclei (%)” value [2, 12] was 22% and the “Population Tubulin-Different-Phenotype (%)” value [2, 12] was 30%. For the same compound, the “Total Cell Count” value [2, 12] was 189, the “Population Apoptotic (%)” value [2, 13] was 75% and the “Population Fragmented Nuclei (%)” value [2, 13] was 14%. The “Population Healthy Nuclei (%)” value [2, 13] was 69%, the “Population Hoechst High Intensity Objects (%)” value [2, 13] was 6% and the “Population Membrane Permeable-Phenotype (%)” value [2, 13] was 3%. The “Population Mitochondria Different-Phenotype (%)” value [2, 13] was 3%, the “Population Mitotic Cells (%)” value [2, 13] was 25% and the “Population Normal (%)” value [2, 13] was 93%. For the same compound, the “Population Pyknosed Nuclei (%)” value [2, 13] was 16%, the “Population Tubulin-Different-Phenotype (%)” value [2, 13] was 1% and the “Total Cell Count” value [2, 13] was 73. The “Population Apoptotic (%)” value [2, 14] was 66%, the “Population Fragmented Nuclei (%)” value [2, 14] was 32% and the “Population Healthy Nuclei (%)” value [2, 14] was 32%. For the same compound, the “Population Hoechst High Intensity Objects (%)” value [2, 14] was 32%, the “Population Membrane Permeable-Phenotype (%)” value [2, 14] was 37% and the “Population Mitochondria Different-Phenotype (%)” value [2, 14] was 12%. The “Population Mitotic Cells (%)” value [2, 14] was 33%, the “Population Normal (%)” value [2, 14] was 67% and the “Population Pyknosed Nuclei (%)” value [2, 14] was 36%. The “Population Tubulin-Different-Phenotype (%)” value [2, 14] was 70%, the “Total Cell Count” value [2, 14] was 111 and the “Population Apoptotic (%)” value [2, 15] was 50%. The “Population Fragmented Nuclei (%)” value [2, 15] was 28%, the “Population Healthy Nuclei (%)” value [2, 15] was 24% and the “Population Hoechst High Intensity Objects (%)” value [2, 15] was 4%. For the same compound, the “Population Membrane Permeable-Phenotype (%)” value [2, 15] was 44%, the “Population Mitochondria Different-Phenotype (%)” value [2, 15] was 75% and the “Population Mitotic Cells (%)” value [2, 15] was 49%. For the same compound, the “Population Normal (%)” value [2, 15] was 95%, the “Population Pyknosed Nuclei (%)” value [2, 15] was 47% and the “Population Tubulin-Different-Phenotype (%)” value [2, 15] was 89%. For the same compound, the “Total Cell Count” value [2, 15] was 80, the “Population Apoptotic (%)” value [2, 16] was 33% and the “Population Fragmented Nuclei (%)” value [2, 16] was 33%. For the same compound, the “Population Healthy Nuclei (%)” value [2, 16] was 53%, the “Population Membrane Permeable-Phenotype (%)” value [2, 16] was 20% and the “Population Mitochondria Different-Phenotype (%)” value [2, 16] was 5%. For the same compound, the “Population Mitotic Cells (%)” value [2, 16] was 66%, the “Population Pyknosed Nuclei (%)” value [2, 16] was 12% and the “Population Tubulin-Different-Phenotype (%)” value [2, 16] was 22%. The “Total Cell Count” value [2, 16] was 163, the “Population Apoptotic (%)” value [2, 17] was 60% and the “Population Fragmented Nuclei (%)” value [2, 17] was 32%. For the same compound, the “Population Healthy Nuclei (%)” value [2, 17] was 62%, the “Population Hoechst High Intensity Objects (%)” value [2, 17] was 14% and the “Population Membrane Permeable-Phenotype (%)” value [2, 17] was 34%. The “Population Mitochondria Different-Phenotype (%)” value [2, 17] was 8%, the “Population Mitotic Cells (%)” value [2, 17] was 40% and the “Population Normal (%)” value [2, 17] was 85%. The “Population Pyknosed Nuclei (%)” value [2, 17] was 4%, the “Population Tubulin-Different-Phenotype (%)” value [2, 17] was 47% and the “Total Cell Count” value [2, 17] was 129. The “Population Apoptotic (%)” value [2, 18] was 46%, the “Population Fragmented Nuclei (%)” value [2, 18] was 35% and the “Population Healthy Nuclei (%)” value [2, 18] was 43%. The “Population Hoechst High Intensity Objects (%)” value [2, 18] was 33%, the “Population Membrane Permeable-Phenotype (%)” value [2, 18] was 34% and the “Population Mitochondria Different-Phenotype (%)” value [2, 18] was 12%. For the same compound, the “Population Mitotic Cells (%)” value [2, 18] was 53%, the “Population Normal (%)” value [2, 18] was 66% and the “Population Pyknosed Nuclei (%)” value [2, 18] was 20%. For the same compound, the “Population Tubulin-Different-Phenotype (%)” value [2, 18] was 68%, the “Total Cell Count” value [2, 18] was 110 and the “Population Apoptotic (%)” value [2, 19] was 78%. The “Population Fragmented Nuclei (%)” value [2, 19] was 36%, the “Population Healthy Nuclei (%)” value [2, 19] was 42% and the “Population Hoechst High Intensity Objects (%)” value [2, 19] was 40%. The “Population Membrane Permeable-Phenotype (%)” value [2, 19] was 20%, the “Population Mitochondria Different-Phenotype (%)” value [2, 19] was 24% and the “Population Mitotic Cells (%)” value [2, 19] was 21%. For the same compound, the “Population Normal (%)” value [2, 19] was 59%, the “Population Tubulin-Different-Phenotype (%)” value [2, 19] was 58% and the “Total Cell Count” value [2, 19] was 114. For the same compound, the “Growth Rate” value ([3]; 0 h, replicate number 1, timepoint 0 hours) was 0, the “Growth Rate” value [3, 4] was 1 and the “Growth Rate” value [3, 5] was 1. The “Growth Rate” value [3, 6] was 0, the “Growth Rate” value ([3]; 18 h, replicate number 2, timepoint 18 hours) was 1 and the “Growth Rate” value [3, 7] was 0. The “Growth Rate” value ([3]; 24 h, replicate number 2, timepoint 24 hours) was 1.
